# Measurements: PMC8049015 (Journal of Clinical Pharmacology, 2020)
# Where two headings read alike, the source gives them in different places. Marks after values point to notes of the source that are not given here.
# Legend:
# [1] = tested on: moderate to severe atopic dermatitis; details: phase 3 studies; cited from earlier work
# [2] = tested on: subjects with moderate to severe atopic dermatitis; assay: Phase 2b dose‐ranging study, observed efficacy in week 16; assay type: in vivo, human; details: week 16, NRI
# [3] = tested on: subjects with moderate to severe atopic dermatitis; assay: Exposure‐response logistic regression models; assay type: in vivo, human; details: logit scale; week 16, NRI; estimate
# How it was run: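 Week-16 EASI-75, EASI-90 and IGA 0/1 responses from 167 phase 2b adults were each fitted by logistic regression with an Emax link, with estimates on the logit scale. The exposure was individual steady-state Cavg from empirical Bayesian population-PK parameters. Drug effect was tested by likelihood ratio at P < .01. Covariates were selected stepwise (entry P < .01, removal P < .001). Models were chosen by AIC, fit and precision.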
# [4] = assay type: in vivo, human; details: steady state, median (5th to 95th percentiles), model‐predicted
# How it was run: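 Plasma exposures at steady state over a dosing interval (median, 5th–95th percentiles) were predicted by a 2-compartment population-PK model for the oral extended-release once-daily regimens. Absorption was mixed zero- and first-order with a lag time. Sparse samples from weeks 2 and 4 (predose) and weeks 8, 12 and 16 (any time) were assayed by validated LC-MS.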
# [5] = tested on: subjects with moderate to severe atopic dermatitis; details: week 16, placebo 23%, cited from earlier work
# [6] = cited from earlier work
# [7] = tested on: subjects with moderate to severe RA; details: cited from earlier work
# [8] = 7.5, 15, 30 mg once daily, 16 weeks; cited from earlier work
# [9] = 15 mg once daily extended‐release
compound,measurement,setting,value
dupilumab,Patients who achieved no or almost no disease activity,[1],< 40%
CC[C@@H]1CN(C(=O)NCC(F)(F)F)C[C@@H]1c1cnc2cnc3[nH]ccc3n12 [upadacitinib],Observed percentage of subjects achieving EASI‐75,[2]; 7.5 mg once daily,[29] %
same,Observed percentage of subjects achieving EASI‐90,[2]; 7.5 mg once daily,[14] %
same,Observed percentage of subjects achieving IGA 0/1,[2]; 7.5 mg once daily,[14] %
same,Observed percentage of subjects achieving EASI‐90,[2]; 15 mg once daily,[26] %
same,Observed percentage of subjects achieving IGA 0/1,[2]; 15 mg once daily,[31] %
same,Observed percentage of subjects achieving EASI‐90,[2]; 30 mg once daily,[50] %
same,Observed percentage of subjects achieving IGA 0/1,[2]; 30 mg once daily,[50] %
same,"Emax, probability of achieving EASI‐75",[3],5.35 (17% ^a )
same,"Emax, probability of achieving EASI‐90",[3],6.2 (13% ^a )
same,"Emax, probability of achieving IGA 0/1",[3],5.78 (12% ^a )
same,Cmin,[4]; 7.5 mg once daily extended‐release,2.0 (0.56‐6.2) ng/mL
same,Cmax,[4]; [9],41.2 (27.7‐65.8) ng/mL
same,Cmin,[4]; [9],2.7 (1.2‐11.3) ng/mL
same,Cmin,[4]; 30 mg once daily extended‐release,6.6 (2.1‐22.1) ng/mL
same,Mean improvement in EASI from baseline,[5]; 7.5 mg once daily,39%
same,Mean improvement in EASI from baseline,[5]; 15 mg once daily,62%
same,Mean improvement in EASI from baseline,[5]; 30 mg once daily,74%
same,Oral bioavailability of the extended‐release tablet relative to the same dose of the immediate‐release formulation,[6],76%
same,Dose proportionality of plasma exposure,[6]; over the evaluated dose range across clinical studies,approximately dose proportional
same,Accumulation with repeated dosing,[6]; twice daily immediate‐release or once daily extended‐release,no significant accumulation
same,"Estimated increase in the percentage of subjects achieving ACR 20/50/70 responses or DAS‐28 low disease activity and clinical remission, 30 mg once daily compared with 15 mg once daily exposures",[7],< 5%
same,Dose relationship for serious infections or overall incidence of adverse events,[8],no dose relationship was observed
same,Dose‐limiting safety events,[8],No dose‐limiting safety events were observed
